Measurements from ChEMBL document CHEMBL3352304, “Synthesis and evaluation of 3-salicyloylpyridine derivatives as cytotoxic mitochondrial apoptosis inducers” (Bioorg Med Chem Lett, 2014).
Active and inactive are the calls of the source. The calls are words filed in the database; no cut-off is given here.

Tests used:
[1] = Cytotoxicity against human Hep cells after 48 hrs by SRB assay; assay type: functional, cell-based
[2] = tested on: HeLa; assay: Cytotoxicity against human HeLa cells after 48 hrs by SRB assay; assay type: functional, cell-based
[3] = Cytotoxicity against human PC3 cells after 48 hrs by SRB assay; assay type: functional, cell-based; settings: PC-3, 48 h
[4] = tested on: MCF7; assay: Cytotoxicity against human MCF7 cells after 48 hrs by SRB assay; assay type: functional, cell-based; settings: MCF7, 48 h
[5] = Cytotoxicity against human IMR32 cells after 48 hrs by SRB assay; assay type: functional, cell-based; settings: IMR-32, 48 h
[6] = tested on: PC-3; assay: Induction of apoptotic morphological changes in human PC3 cells assessed as spherical cell shape changes at cytotoxic IC50 level incubated for 12 hrs by DAPI staining based confocal laser microscopy; assay type: functional
In short: (§1)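 PC-3 cells (1 × 10⁶) in 1 ml medium in 24-well plates grown to confluence 24 h at 37 °C, 5% CO₂, then exposed to test compound at its IC₅₀ for 12 h; camptothecin 2 µM as positive control. Medium replaced with serum-free medium, cells stained with DAPI (10 mM) 1 h at 37 °C and imaged by laser scanning confocal fluorescence microscopy against untreated control.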

[7] = tested on: PC-3; assay: Induction of apoptotic morphological changes in human PC3 cells assessed as increase in apoptotic bodies at cytotoxic IC50 level incubated for 12 hrs by DAPI staining based confocal laser microscopy; assay type: functional, cell-based; in short: as §1
[8] = tested on: PC-3; assay: Induction of apoptotic morphological changes in human PC3 cells assessed as plasma membrane blebbing at cytotoxic IC50 level incubated for 12 hrs by DAPI staining based confocal laser microscopy; assay type: functional, cell-based; in short: as §1
[9] = tested on: PC-3; assay: Induction of apoptotic morphological changes in human PC3 cells assessed as cell surface smoothening at cytotoxic IC50 level incubated for 12 hrs by scanning electron microscopy; assay type: functional, cell-based
In short: (§2)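 PC-3 cells incubated with test compound at its IC₅₀ for 12 h, with 2 µM camptothecin as positive control and untreated cells as control; cell surface morphology examined by scanning electron microscopy.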

[10] = tested on: PC-3; assay: Induction of apoptotic morphological changes in human PC3 cells assessed as cell size condensation at cytotoxic IC50 level incubated for 12 hrs by scanning electron microscopy; assay type: functional, cell-based; in short: as §2
[11] = tested on: PC-3; assay: Reduction in mitochondrial membrane potential in human PC3 cells incubated for 12 hrs by rhodamine-123 dye based spectrofluorimetry; assay type: functional, cell-based
In short: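 PC-3 cells (1 × 10⁶) in 24-well plates incubated with or without test compound at 1, 5 and 10 µM for 12 h at 37 °C, 5% CO₂, washed with PBS, then loaded with rhodamine-123 1 h in serum-free medium. Fluorescence read in a plate reader at excitation 480 nm / emission 530 nm; shown with SD.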

[12] = tested on: PC-3; assay: Induction of intracellular ROS generation in human PC3 cells incubated for 12 hrs by DCFH-DA dye based spectrofluorimetry; assay type: functional, cell-based
In short: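 PC-3 cells plated at 1 × 10⁶ cells/dish in 24-well plates, adhered 6 h, then grown with or without test compound at 5, 10 and 15 µM for 12 h; DCFH-DA added 30 min before end. Trypsinized plus floating cells collected, 1 × 10⁶ cells pelleted, resuspended in ice-cold PBS (1.0 ml) and intracellular peroxides measured by spectrofluorimetry.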

[13] = tested on: PC-3; assay: Induction of apoptotic morphological changes in human PC3 cells assessed as plasma membrane blebbing at cytotoxic IC50 level incubated for 12 hrs by scanning electron microscopy; assay type: functional, cell-based; in short: as §2
[14] = tested on: PC-3; assay: Induction of apoptosis in human PC3 cells at 2 uM incubated for 12 hrs by DAPI staining based confocal laser microscopy; assay type: functional, cell-based
In short: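 PC-3 human prostate cancer cells (1 × 10⁶ in 1 ml medium) grown to confluence for 24 h at 37 °C, 5% CO₂, then exposed 12 h. Medium replaced with serum-free medium and cells stained with DAPI for 1 h at 37 °C. Nuclear and cell morphology imaged by laser scanning confocal fluorescence microscopy against untreated control cells.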

`O=C(c1cccnc1)c1cc(F)ccc1O` gave an IC50 [1] of 12 µM, an IC50 [2] of 27 µM and an IC50 [3] of 11.8 µM. The IC50 [4] was 27.8 µM and the IC50 [5] was 6.21 µM.

Compound `C=CCOc1ccccc1C(=O)c1cccnc1` has an IC50 [1] greater than 100 µM, an IC50 [2] greater than 100 µM and an IC50 [3] of 55 µM. It also gave an IC50 [4] greater than 100 µM and an IC50 [5] of 44 µM.

For `O=C(c1cccnc1)c1cc(Cl)cc(Cl)c1O`, the IC50 [1] was 27 µM, the IC50 [2] was greater than 100 µM and the IC50 [3] was 28.7 µM. It also gave an IC50 [4] of 29.6 µM and an IC50 [5] of 28.8 µM.

Compound `O=C(c1cccnc1)c1cc(Cl)ccc1O` has an IC50 [1] of 27 µM, an IC50 [2] of 24 µM and an IC50 [3] of 24.8 µM. For the same compound, the IC50 [4] was 29 µM and the IC50 [5] was 19.5 µM.

For `Cc1ccc(O)c(C(=O)c2cccnc2)c1`, the Activity [6] was “Active”, the Activity [7] was “Active” and the Activity [8] was “Active”. For the same compound, the IC50 [1] was 11 µM, the Activity [9] was “Active” and the Activity [10] was “Active”. The IC50 [2] was 26 µM, the Activity [11] was “Dose-dependent effect” and the IC50 [3] was 10 µM. The IC50 [4] was 8.04 µM, the IC50 [5] was 5.54 µM and the Activity [12] was “Dose-dependent effect”. For the same compound, the Activity [13] was “Active”.

In the case of `O=C(c1cccnc1)c1ccc(Br)cc1O`, the IC50 [1] is reported as 85 µM, the IC50 [2] is reported as 37 µM and the IC50 [3] is reported as 88.6 µM. It also gave an IC50 [4] greater than 100 µM and an IC50 [5] of 89 µM.

For `C=CCOc1c(Cl)cc(Cl)cc1C(=O)c1cccnc1`, the IC50 [1] was greater than 100 µM, the IC50 [2] was 34 µM and the IC50 [3] was 96 µM. It also gave an IC50 [4] of 85 µM and an IC50 [5] of 52 µM.

`O=c1[nH]cc(F)c(=O)[nH]1` [FLUOROURACIL] showed an IC50 [1] of 0.5 µM and an IC50 [5] of 1.3 µM.

In the case of `O=C(c1cccnc1)c1ccccc1O`, the IC50 [1] is reported as 31 µM, the IC50 [2] is reported as 33 µM and the IC50 [3] is reported as 33.4 µM. The IC50 [4] was 24.6 µM and the IC50 [5] was 33.7 µM.

For `CC[C@@]1(O)C(=O)OCc2c1cc1n(c2=O)Cc2cc3ccccc3nc2-1`, the Activity [14] was “Active”.

`C=CCOc1cc(Br)ccc1C(=O)c1cccnc1` showed an IC50 [1] greater than 100 µM, an IC50 [2] greater than 100 µM and an IC50 [3] greater than 100 µM. It also gave an IC50 [4] greater than 100 µM and an IC50 [5] of 98 µM.

`C=CCOc1ccc(C)cc1C(=O)c1cccnc1` showed an IC50 [1] of 72 µM, an IC50 [2] of 94 µM and an IC50 [3] of 98 µM. For the same compound, the IC50 [4] was 84 µM and the IC50 [5] was 87 µM.

Work on `C=CCOc1ccc(Cl)cc1C(=O)c1cccnc1` yielded an IC50 [1] greater than 100 µM, an IC50 [2] of 75 µM and an IC50 [3] greater than 100 µM. It also gave an IC50 [4] of 54 µM and an IC50 [5] of 91 µM.

`C=CCOc1ccc(Br)cc1C(=O)c1cccnc1` gave an IC50 [1] of 78 µM, an IC50 [2] of 96 µM and an IC50 [3] of 59 µM. For the same compound, the IC50 [4] was 92 µM and the IC50 [5] was 88 µM.

In the case of `CO[C@@]12[C@H](COC(N)=O)C3=C(C(=O)C(C)=C(N)C3=O)N1C[C@@H]1N[C@@H]12` [MITOMYCIN], the IC50 [3] is reported as 1.5 µM.

Work on `C=CCOc1c(Cl)cccc1C(=O)c1cccnc1` yielded an IC50 [1] of 92 µM, an IC50 [2] of 100 µM and an IC50 [3] greater than 100 µM. It also gave an IC50 [4] greater than 100 µM and an IC50 [5] of 94 µM.

In the case of `O=C(c1cccnc1)c1cc(Br)ccc1O`, the IC50 [1] is reported as 29 µM, the IC50 [2] is reported as 29 µM and the IC50 [3] is reported as 60.2 µM. The IC50 [4] was 53.5 µM and the IC50 [5] was 23.4 µM.

`O=C(c1cccnc1)c1cccc(Cl)c1O` gave an IC50 [1] of 28 µM, an IC50 [2] of 21 µM and an IC50 [3] of 31.5 µM. The IC50 [4] was 26.7 µM and the IC50 [5] was 26 µM.

With `C=CCOc1ccc(F)cc1C(=O)c1cccnc1` the IC50 [1] was greater than 100 µM, the IC50 [2] was 93 µM and the IC50 [3] was greater than 100 µM. The IC50 [4] was greater than 100 µM and the IC50 [5] was 91 µM.

For `CC(=O)O[C@H]1C(=O)[C@@]2(C)[C@H]([C@H](OC(=O)c3ccccc3)[C@]3(O)C[C@H](OC(=O)[C@H](O)[C@@H](NC(=O)c4ccccc4)c4ccccc4)C(C)=C1C3(C)C)[C@]1(OC(C)=O)CO[C@@H]1C[C@@H]2O` [PACLITAXEL], the IC50 [4] was 0.2 µM.
